This note sets out measurements from ChEMBL document CHEMBL3259723, “Membrane active vancomycin analogues: a strategy to combat bacterial resistance” (J Med Chem, 2014).

Calls of active or inactive are those of the source. The rule behind the calls is not given here.

The subject of assay [1] is Staphylococcus aureus. As to the kind of experiment: Antibacterial activity against methicillin-resistant Staphylococcus aureus ATCC 33591 assessed as growth inhibition by broth microdilution method. Type of assay: functional. Put shortly: (§1)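 Broth microdilution per CLSI; compounds serially diluted in sterile water, added to bacteria at 10^5 CFU/mL (diluted from 6 h cultures). Incubated at 37 °C, OD600 read. Triplicate wells, experiment done at least twice. Mean OD plotted against concentration and fitted sigmoidally; MIC taken where OD matches the no-bacteria control.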

Assay [2] has as its system Enterococcus faecium. The assay can be described thus: Antibacterial activity against vancomycin-resistant VanA phenotype of Enterococcus faecium ATCC 51559 assessed as growth inhibition by broth microdilution method. Type of assay: functional. The gist of the method: as §1
A general note: Broth dilution looks for growth in wells or tubes with falling amounts of substance.

The test system of assay [3] is Enterococcus faecium. The assay can be described thus: Antibacterial activity against vancomycin-sensitive Enterococcus faecium ATCC 19634 assessed as growth inhibition by broth microdilution method. Type of assay: functional. Put shortly:
(§2)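 Broth microdilution per CLSI; compounds serially diluted in autoclaved water. Bacteria grown 6 h in suitable media, diluted to 10⁵ CFU/mL; compound added to bacterial suspension, incubated at 37 °C, OD600 read. Triplicate wells, experiment done at least twice; mean OD versus concentration sigmoidally fitted, MIC taken where OD equals no-bacteria control.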

Assay [4] deals with Staphylococcus aureus. The assay can be described thus: Antibacterial activity against methicillin-sensitive Staphylococcus aureus MTCC 737 assessed as growth inhibition by broth microdilution method. Type of assay: functional. The gist of the method:
as §2

Assay [5] concerns Enterococcus faecium. As to the kind of experiment: Antibacterial activity against vancomycin-resistant VanA phenotype of Enterococcus faecium ATCC 51559 assessed as induction of membrane depolarization at 10 uM measured for 10 mins by DiSC3(5) dye-based spectrofluorometric analysis. Type of assay: functional, organism-based. The gist of the method:
(§3)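 Membrane potential assay with DiSC3(5): dye added to cells until maximal uptake, seen as a fluorescence minimum (about 10 min). Compounds then added and depolarization followed as the fluorescence increase over a further 10 min.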

Assay [6] concerns Enterococcus faecium. The assay can be described thus: Antibacterial activity against vancomycin-resistant VanA phenotype of Enterococcus faecium ATCC 51559 assessed as leakage of intracellular potassium ion at 10 uM measured for 10 mins by PBFI-AM dye-based spectrofluorometric analysis. Type of assay: functional, organism-based. The gist of the method:
(§4)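 Mid-log (6 h) cells washed twice and resuspended in 10 mM HEPES pH 7.2 with 0.5% glucose. Signal stabilized 60 s at RT, then 1 μM PBFI-AM added and a 2 min baseline recorded before compound.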

For assay [7], the system named is Enterococcus faecium. The assay can be described thus: Antibacterial activity against vancomycin-resistant VanA phenotype of Enterococcus faecium ATCC 51559 assessed as induction of cytoplasmic membrane permeabilization at 10 uM measured for 10 mins by propidium iodide uptake assay. The format is functional, organism-based. The gist of the method: (§5)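 Mid-log (6 h) cells harvested at 4 °C, washed and resuspended in PBS pH 7.2. Compound added to cells with 10 μM propidium iodide. Fluorescence (ex 535/em 617 nm) monitored 10 min at RT; the rise in PI fluorescence taken as inner membrane permeabilization.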

Assay [8] has as its system Staphylococcus aureus. The assay can be described thus: Antibacterial activity against vancomycin-intermediate-resistant Staphylococcus aureus assessed as growth inhibition by broth microdilution method. The format is functional. The gist of the method: as §1
In assay [9] the test system is Staphylococcus aureus. The assay can be described thus: Antibacterial activity against methicillin-resistant Staphylococcus aureus ATCC 33591 assessed as induction of cytoplasmic membrane permeabilization at 10 uM measured for 10 mins by propidium iodide uptake assay. Type of assay: functional, organism-based. The gist of the method:
as §5

For assay [10], the system named is Staphylococcus aureus. As to the kind of experiment: Antibacterial activity against methicillin-resistant Staphylococcus aureus ATCC 33591 assessed as induction of membrane depolarization at 10 uM measured for 10 mins by DiSC3(5) dye-based spectrofluorometric analysis. The format is functional, organism-based. Put shortly: as §3
In assay [11] the test system is Enterococcus faecium. The assay can be described thus: Antibacterial activity against vancomycin-resistant VanA phenotype of Enterococcus faecium ATCC 51559 assessed as induction of membrane depolarization measured at < 3 mins by DiSC3(5) dye-based spectrofluorometric analysis. The format is functional, organism-based. Put shortly:
as §3

For assay [12], the system named is Staphylococcus aureus. The assay can be described thus: Antibacterial activity against methicillin-resistant Staphylococcus aureus ATCC 33591 assessed as induction of cytoplasmic membrane permeabilization measured within 5 mins by propidium iodide uptake assay. The format is functional, organism-based. The gist of the method: as §5
The test system of assay [13] is Staphylococcus aureus. The assay can be described thus: Antibacterial activity against methicillin-resistant Staphylococcus aureus ATCC 33591 assessed as leakage of intracellular potassium ion at 10 uM measured for 10 mins by PBFI-AM dye-based spectrofluorometric analysis relative to control. Type of assay: functional. Put shortly: as §4
The test system of assay [14] is Staphylococcus aureus. As to the kind of experiment: Antibacterial activity against methicillin-resistant Staphylococcus aureus ATCC 33591 assessed as induction of membrane depolarization measured at < 3 mins by DiSC3(5) dye-based spectrofluorometric analysis. The format is functional, organism-based. The gist of the method: as §3

The term MIC90 denotes the lowest concentration that inhibits either 90% of growth or 90% of the strains tested, depending on the study. With `CN[C@H]1C(=O)N[C@@H]2Cc3ccc(cc3)Oc3cc4cc(c3O[C@@H]3O[C@H](C(=O)O)[C@@H](O)[C@H](O)[C@H]3NC(=O)CCCCCCCCC(C)C)Oc3ccc(cc3Cl)[C@@H](O)[C@@H]3NC(=O)[C@H](NC(=O)[C@@H]4NC(=O)[C@@H](NC2=O)c2cc(cc(O)c2Cl)Oc2cc1ccc2O)c1ccc(O)c(c1)-c1c(O[C@H]2O[C@H](CO)[C@@H](O)[C@H](O)[C@@H]2O)cc(O)cc1[C@@H](C(=O)NCCCN(C)C)NC3=O` [DALBAVANCIN], the MIC90 was 0.04 µM in the assay on Staphylococcus aureus [1], > 18 µM in the assay with Enterococcus faecium [2], 0.08 µM in the assay on Enterococcus faecium [3] and 0.04 µM with Staphylococcus aureus [4].
Regarding `CCCCCCCCCCNCCN[C@@]1(C)C[C@H](O[C@H]2[C@H](Oc3c4cc5cc3Oc3ccc(cc3Cl)[C@@H](O)[C@@H](NC(=O)[C@@H](CC(C)C)NC)C(=O)N[C@@H](CC(N)=O)C(=O)N[C@H]5C(=O)N[C@H]3C(=O)N[C@H](C(=O)N[C@H](C(=O)O)c5cc(O)c(CNCP(=O)(O)O)c(O)c5-c5cc3ccc5O)[C@H](O)c3ccc(c(Cl)c3)O4)O[C@H](CO)[C@@H](O)[C@@H]2O)O[C@@H](C)[C@H]1O` [TELAVANCIN], the MIC90 in the assay on Staphylococcus aureus [1] turned out to be 0.3 µM; in the assay on Enterococcus faecium [2], 4 µM; in the assay with Enterococcus faecium [3] it was 0.15 µM; with Staphylococcus aureus [4] it was 0.3 µM.
Turning to `CCCCCCCCCCCCCC[N+](C)(C)CCCNC(C)=O`, the result in the assay with Enterococcus faecium [5], in the assay with Enterococcus faecium [6] and in the assay with Enterococcus faecium [7] was inactive.
Usually MIC stands for the lowest concentration that inhibits growth of the organism. With `CC[N+](C)(C)CCCNC(=O)[C@H]1NC(=O)[C@H]2NC(=O)[C@H](NC(=O)[C@@H]3NC(=O)[C@H](CC(N)=O)NC(=O)[C@H](NC(=O)[C@@H](CC(C)C)NC)[C@H](O)c4ccc(c(Cl)c4)Oc4cc3cc(c4O[C@@H]3O[C@H](CO)[C@@H](O)[C@H](O)[C@H]3O[C@H]3C[C@](C)(N)[C@H](O)[C@H](C)O3)Oc3ccc(cc3Cl)[C@H]2O)c2ccc(O)c(c2)-c2c(O)cc(O)cc21`, the minimum inhibitory concentration (MIC) in the assay with Staphylococcus aureus [8] is 1.3 µM; in the assay with Staphylococcus aureus [1], 2.42 µM; with Enterococcus faecium [2], > 100 µM; in the assay with Enterococcus faecium [3], 0.45 µM; with Staphylococcus aureus [4] it was 0.39 µM. Besides, the result with Staphylococcus aureus [9], in the assay with Enterococcus faecium [5], in the assay with Enterococcus faecium [6], with Enterococcus faecium [7] and in the assay on Staphylococcus aureus [10] was inactive.
`CCCCCCCCCCCCCCCCCC[N+](C)(C)CCCNC(=O)[C@H]1NC(=O)[C@H]2NC(=O)[C@H](NC(=O)[C@@H]3NC(=O)[C@H](CC(N)=O)NC(=O)[C@H](NC(=O)[C@@H](CC(C)C)NC)[C@H](O)c4ccc(c(Cl)c4)Oc4cc3cc(c4O[C@@H]3O[C@H](CO)[C@@H](O)[C@H](O)[C@H]3O[C@H]3C[C@](C)(N)[C@H](O)[C@H](C)O3)Oc3ccc(cc3Cl)[C@H]2O)c2ccc(O)c(c2)-c2c(O)cc(O)cc21.O=C([O-])C(F)(F)F`: the minimum inhibitory concentration (MIC) with Staphylococcus aureus [8] worked out at 0.92 µM; in the assay with Enterococcus faecium [2], 1.9 µM; with Staphylococcus aureus [4], 5.03 µM. In addition, the outcome with Enterococcus faecium [6] and in the assay with Enterococcus faecium [7] was Active. Moreover, the Activity result in the assay on Enterococcus faecium [11] was “Dose-dependent effect”; with Staphylococcus aureus [12], “Dose-dependent effect”; in the assay with Staphylococcus aureus [13], 99%; with Staphylococcus aureus [14] it was “Dose-dependent effect”.
On to `CCCCCCCCCC[N+](C)(C)CCCNC(=O)[C@H]1NC(=O)[C@H]2NC(=O)[C@H](NC(=O)[C@@H]3NC(=O)[C@H](CC(N)=O)NC(=O)[C@H](NC(=O)[C@@H](CC(C)C)NC)[C@H](O)c4ccc(c(Cl)c4)Oc4cc3cc(c4O[C@@H]3O[C@H](CO)[C@@H](O)[C@H](O)[C@H]3O[C@H]3C[C@](C)(N)[C@H](O)[C@H](C)O3)Oc3ccc(cc3Cl)[C@H]2O)c2ccc(O)c(c2)-c2c(O)cc(O)cc21`, for which the MIC with Staphylococcus aureus [8] came to 0.3 µM; in the assay with Staphylococcus aureus [1], 0.31 µM; in the assay on Enterococcus faecium [2], 3 µM; with Enterococcus faecium [3], 0.2 µM; in the assay with Staphylococcus aureus [4], 0.31 µM. The result in the assay with Enterococcus faecium [6], in the assay with Staphylococcus aureus [13] and with Enterococcus faecium [7] was Active. In addition, the Activity result in the assay with Enterococcus faecium [11], in the assay with Staphylococcus aureus [12] and in the assay with Staphylococcus aureus [14] was “Dose-dependent effect” throughout.
For the compound `CCCC[N+](C)(C)CCCNC(=O)[C@H]1NC(=O)[C@H]2NC(=O)[C@H](NC(=O)[C@@H]3NC(=O)[C@H](CC(N)=O)NC(=O)[C@H](NC(=O)[C@@H](CC(C)C)NC)[C@H](O)c4ccc(c(Cl)c4)Oc4cc3cc(c4O[C@@H]3O[C@H](CO)[C@@H](O)[C@H](O)[C@H]3O[C@H]3C[C@](C)(N)[C@H](O)[C@H](C)O3)Oc3ccc(cc3Cl)[C@H]2O)c2ccc(O)c(c2)-c2c(O)cc(O)cc21`, the MIC in the assay with Staphylococcus aureus [8] was 1.14 µM; in the assay with Staphylococcus aureus [1], 0.6 µM; with Enterococcus faecium [2], > 100 µM; in the assay with Enterococcus faecium [3], 0.31 µM; in the assay on Staphylococcus aureus [4], 0.37 µM. Besides, the result in the assay on Staphylococcus aureus [9], in the assay with Enterococcus faecium [5], in the assay with Enterococcus faecium [6], in the assay with Enterococcus faecium [7] and in the assay on Staphylococcus aureus [10] was inactive.
As to `CN[C@H](CC(C)C)C(=O)N[C@H]1C(=O)N[C@@H](CC(N)=O)C(=O)N[C@H]2C(=O)N[C@H]3C(=O)N[C@H](C(=O)N[C@H](C(=O)NCCCN(C)C)c4cc(O)cc(O)c4-c4cc3ccc4O)[C@H](O)c3ccc(c(Cl)c3)Oc3cc2cc(c3O[C@@H]2O[C@H](CO)[C@@H](O)[C@H](O)[C@H]2O[C@H]2C[C@](C)(N)[C@H](O)[C@H](C)O2)Oc2ccc(cc2Cl)[C@H]1O`, the minimal inhibitory concentration (MIC) in the assay on Staphylococcus aureus [8] is 1.47 µM; in the assay with Staphylococcus aureus [1], 0.61 µM; in the assay on Enterococcus faecium [2], > 100 µM; in the assay on Enterococcus faecium [3], 0.63 µM; in the assay with Staphylococcus aureus [4] it was 0.62 µM. The outcome with Staphylococcus aureus [9], in the assay with Enterococcus faecium [5], in the assay on Enterococcus faecium [6], in the assay on Enterococcus faecium [7] and in the assay with Staphylococcus aureus [10] was inactive.
Regarding `CCCCCCCCCCCCCCNCCCNC(=O)[C@H]1NC(=O)[C@H]2NC(=O)[C@H](NC(=O)[C@@H]3NC(=O)[C@H](CC(N)=O)NC(=O)[C@H](NC(=O)[C@@H](CC(C)C)NC)[C@H](O)c4ccc(c(Cl)c4)Oc4cc3cc(c4O[C@@H]3O[C@H](CO)[C@@H](O)[C@H](O)[C@H]3O[C@H]3C[C@](C)(N)[C@H](O)[C@H](C)O3)Oc3ccc(cc3Cl)[C@H]2O)c2ccc(O)c(c2)-c2c(O)cc(O)cc21`, the MIC with Staphylococcus aureus [8] amounted to 1 µM; with Staphylococcus aureus [1] it was 0.61 µM; in the assay on Enterococcus faecium [2], 5 µM; in the assay with Enterococcus faecium [3] it was 0.4 µM; with Staphylococcus aureus [4], 0.55 µM. Also, the result in the assay on Enterococcus faecium [5], in the assay with Enterococcus faecium [6] and in the assay on Enterococcus faecium [7] was inactive.
